# According to article PMC5575927 (ACS chemical biology, 2017):
# Where a SMILES comes first, the peptide text is derived from it. The star is where a group is joined. AMC = Cc1cc(=O)oc2cc(N*)ccc12; Boc = CC(C)(C)OC(=O)*
# Columns and labels:
# PmC11 [1] = settings: ref [16]; cited from earlier work
# PmC11 [2] = assay: E64 inhibition of PmC11 proteolytic activity; format: biochemical, Parabacteroides merdae; settings: 4-fold excess of E64; Figure S5B
# clostripain = settings: rather than covalently modifying the catalytic cysteine; ref [38],[39]; cited from earlier work
# PmC11 [3] = assay: Michaelis-Menten kinetics of fluorogenic AMC substrate hydrolysis; format: biochemical, Parabacteroides merdae; settings: 25 nM PmC11; PBS (pH 7.4), 5 mM DTT, 0.1 mM EDTA, 1 mM CaCl2, 0.1% CHAPS; 25 °C
# Outline: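 Recombinant His6-tagged WT PmC11 was expressed in E. coli, self-matured, and purified by Ni-NTA and anion exchange. Reactions were started by adding Ac-VLTK-AMC at 400 pM to 400 μM. Fluorescence (excitation 355 nm, emission 460 nm) was read every 20 s for 25 min. KM and kcat were obtained by Michaelis-Menten fitting of hydrolysis rates.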
# PmC11 [4] = target: PmC11 (Parabacteroides merdae, UniProt A0A9Q4WVB1); format: biochemical
# Outline: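 Recombinant His6-tagged WT PmC11 was expressed in E. coli BL21DE3pLysS, self-matured during expression, and purified by Ni-NTA then anion exchange. Test compound was applied at decreasing amounts from 5 μM to 10 nM during the 30 min preincubation. IC50 was derived from the rate of substrate hydrolysis measured after substrate addition.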
compound,measurement,setting,value
Boc-Val-Leu-Lys-{AMC},hydrolysis by PmC11 (in words),PmC11 [1],hydrolyze
Z-Gly-Gly-Arg-AMC,hydrolysis by PmC11 (in words),PmC11 [1],hydrolyze
"CC(C)C[C@H](NC(=O)[C@H]1O[C@@H]1C(=O)O)C(=O)NCCCCN=C(N)N (relative stereo) [E64, L-trans-Epoxysuccinyl-leucylamido(4-guanidino)butane]",loss of proteolytic activity,PmC11 [2],30%
same,manner of clostripain inhibition (in words),clostripain,reversible competitive
CC(=O)N[C@H](C(=O)N[C@@H](CC(C)C)C(=O)N[C@H](C(=O)N[C@@H](CCCCN)C(=O)Nc1ccc2c(C)cc(=O)oc2c1)[C@@H](C)O)C(C)C [Ac-VLTK-AMC] (Ac-VLTK-{AMC}),kcat/KM (catalytic efficiency),PmC11 [3],1.6 x 10^5 s^−1M^−1
"CC(=O)N[C@H](C(=O)N[C@@H](CC(C)C)C(=O)N[C@H](C(=O)N[C@@H](CCCCN)C(=O)COC(=O)c1c(C)cccc1C)[C@@H](C)O)C(C)C [Ac-VLTK-AOMK, acetyl-Val-Leu-Thr-Lys acyloxymethyl ketone (2,6-dimethylbenzoic acid-derived acyloxy leaving group)]",IC50,PmC11 [4],< 25 nM
Cc1cc(=O)oc2cc(NC(=O)C(CCCN=C(N)N)NC(=O)c3ccccc3)ccc12.Cl (stereo not shown) [Bz-Arg-AMC],hydrolysis by PmC11 (in words),PmC11 [1],hydrolyze
